Measured values taken from ChEMBL document CHEMBL1154935, “Design, synthesis, evaluation and QSAR analysis of N(1)-substituted norcymserine derivatives as selective butyrylcholinesterase inhibitors” (Bioorg Med Chem Lett, 2010).

Experiments:
Acetylcholinesterase = biological target: T1, Acetylcholinesterase (Mus musculus, UniProt P21836); assay: Inhibition of mouse brain AChE after 1 hr by modified Ellman's colorimetric method
T1 sequence (P21836 whole entry): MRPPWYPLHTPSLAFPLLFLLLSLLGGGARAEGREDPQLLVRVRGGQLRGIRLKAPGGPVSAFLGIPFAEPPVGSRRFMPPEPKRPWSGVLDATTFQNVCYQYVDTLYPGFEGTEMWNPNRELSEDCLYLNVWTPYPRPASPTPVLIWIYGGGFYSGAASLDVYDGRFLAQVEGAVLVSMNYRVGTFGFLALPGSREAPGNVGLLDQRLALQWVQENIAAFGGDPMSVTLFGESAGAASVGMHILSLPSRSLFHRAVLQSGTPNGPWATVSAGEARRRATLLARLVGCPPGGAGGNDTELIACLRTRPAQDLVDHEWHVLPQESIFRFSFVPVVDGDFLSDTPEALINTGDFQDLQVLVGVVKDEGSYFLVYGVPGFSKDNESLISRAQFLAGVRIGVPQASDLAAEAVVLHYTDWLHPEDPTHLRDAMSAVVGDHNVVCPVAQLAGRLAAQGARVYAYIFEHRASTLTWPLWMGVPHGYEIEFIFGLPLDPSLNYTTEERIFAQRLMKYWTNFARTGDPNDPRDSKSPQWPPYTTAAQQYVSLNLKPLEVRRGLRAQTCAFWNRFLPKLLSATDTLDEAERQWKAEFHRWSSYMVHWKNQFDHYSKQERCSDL
Method in brief: (§1)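 Enzyme source was a mouse brain extract. Inhibitor was preincubated with enzyme for 1 h at 37 °C, then acetylthiocholine was added together with DTNB. Absorbance at 415 nm was read at 2 min intervals. Activity was taken as percent of the DMSO solvent control. Seven concentrations were tested, and IC50 came from nonlinear regression of a sigmoidal dose-response curve.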

Cholinesterase = Cholinesterase (Mus musculus, UniProt Q03311); assay: Inhibition of mouse serum BChE after 1 hr by modified Ellman's colorimetric method
Chain of Cholinesterase (Q03311 whole entry): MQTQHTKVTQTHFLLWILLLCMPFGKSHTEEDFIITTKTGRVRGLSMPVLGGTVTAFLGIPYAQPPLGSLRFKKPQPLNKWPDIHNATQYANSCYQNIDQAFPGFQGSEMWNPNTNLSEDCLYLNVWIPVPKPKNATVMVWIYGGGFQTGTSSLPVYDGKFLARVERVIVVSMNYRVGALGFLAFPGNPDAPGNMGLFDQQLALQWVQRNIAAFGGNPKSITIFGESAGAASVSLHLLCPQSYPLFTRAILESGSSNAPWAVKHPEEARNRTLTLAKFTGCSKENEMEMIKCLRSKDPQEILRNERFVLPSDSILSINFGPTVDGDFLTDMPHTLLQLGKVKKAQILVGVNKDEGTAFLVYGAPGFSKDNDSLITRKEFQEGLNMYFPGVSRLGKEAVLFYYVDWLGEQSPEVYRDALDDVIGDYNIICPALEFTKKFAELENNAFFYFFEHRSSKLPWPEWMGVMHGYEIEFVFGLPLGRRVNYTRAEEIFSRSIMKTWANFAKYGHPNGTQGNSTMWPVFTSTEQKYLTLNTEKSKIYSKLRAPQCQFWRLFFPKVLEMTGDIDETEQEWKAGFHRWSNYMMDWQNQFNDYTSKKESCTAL
Method in brief: as §1, with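 “serum” for “brain”, “butyrylthiocholine” for “acetylthiocholine”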

Row | SMILES | IC50 (Acetylcholinesterase) | IC50 (Cholinesterase)
1 | CC(C)c1ccc(NC(=O)Oc2ccc3c(c2)[C@]2(C)CCN(CC(c4ccccc4)c4ccccc4)[C@@H]2N3C)cc1 | > 100 µM | 10 µM
2 | CC(C)c1ccc(NC(=O)Oc2ccc3c(c2)[C@]2(C)CCN(C(Cc4ccccc4)c4ccccc4)[C@@H]2N3C)cc1 (stereo not given in full) | > 100 µM | 15 µM
3 | CC(C)c1ccc(NC(=O)Oc2ccc3c(c2)[C@]2(C)CCN(CCc4ccc(Cl)cc4)[C@@H]2N3C)cc1 | > 100 µM | 0.5 µM
4 | CC(C)c1ccc(CCN2CC[C@@]3(C)c4cc(OC(=O)Nc5ccc(C(C)C)cc5)ccc4N(C)[C@@H]23)cc1 | > 100 µM | 3.3 µM
5 | CC(C)c1ccc(NC(=O)Oc2ccc3c(c2)[C@]2(C)CCN(CCc4ccc(Cl)cc4Cl)[C@@H]2N3C)cc1 | > 100 µM | 2.6 µM
6 | Cc1ccc(CCN2CC[C@@]3(C)c4cc(OC(=O)Nc5ccc(C(C)C)cc5)ccc4N(C)[C@@H]23)c(C)c1 | > 100 µM | 1.1 µM
7 | CC(C)c1ccc(NC(=O)Oc2ccc3c(c2)[C@]2(C)CCN(CC(C)c4ccccc4)[C@@H]2N3C)cc1 (stereo not given in full) | > 100 µM | 0.72 µM
8 | CC(C)c1ccc(NC(=O)Oc2ccc3c(c2)[C@]2(C)CCN(CCc4ccccn4)[C@@H]2N3C)cc1 | 4.2 µM | 0.16 µM
9 | CC(C)c1ccc(NC(=O)Oc2ccc3c(c2)[C@]2(C)CCN(CCN4CCCCC4)[C@@H]2N3C)cc1 | 3.5 µM | 0.17 µM
10 | CC(C)c1ccc(NC(=O)Oc2ccc3c(c2)[C@]2(C)CCN(CCc4cccnc4)[C@@H]2N3C)cc1 | > 100 µM | 0.18 µM
11 | CC(C)c1ccc(NC(=O)Oc2ccc3c(c2)[C@]2(C)CCN(CCc4ccncc4)[C@@H]2N3C)cc1 | 23 µM | 0.17 µM
12 | CC(C)c1ccc(NC(=O)Oc2ccc3c(c2)[C@]2(C)CCN(CCCCc4ccccc4)[C@@H]2N3C)cc1 | > 100 µM | 0.55 µM
13 | Cc1ccc(CCN2CC[C@@]3(C)c4cc(OC(=O)Nc5ccc(C(C)C)cc5)ccc4N(C)[C@@H]23)cc1 | > 100 µM | 0.73 µM
14 | CC(C)c1ccc(NC(=O)Oc2ccc3c(c2)[C@]2(C)CCN(CCCc4ccccc4)[C@@H]2N3C)cc1 | > 100 µM | 0.51 µM
15 | CC(C)c1ccc(NC(=O)Oc2ccc3c(c2)[C@]2(C)CCN(CCc4ccc(F)cc4)[C@@H]2N3C)cc1 | > 100 µM | 0.5 µM
16 | CC(C)c1ccc(NC(=O)Oc2ccc3c(c2)[C@]2(C)CCN(Cc4ccccc4)[C@@H]2N3C)cc1 | > 100 µM | 0.51 µM
17 | CC(C)c1ccc(NC(=O)Oc2ccc3c(c2)[C@]2(C)CCN(C)[C@@H]2N3C)cc1 [4-ISOPROPYLPHENSERINE] | 8.4 µM | 0.24 µM
18 | CC(C)c1ccc(NC(=O)Oc2ccc3c(c2)[C@]2(C)CCN(CCc4ccccc4)[C@@H]2N3C)cc1 [PHENETHYLCYMSERINE] | > 100 µM | 
